Results gathered from unrelated publications.
Each line is one published result; the experiments were not run side by side.
Cell line: K562
Read-out: cell growth or viability

Structure (SMILES)	test	setting	IC50
CCCCc1ccc2[nH]c(NC(=O)OC)nc2c1	CCK-8	72 h	61.2 nM
O=C1CCCCC1C1C2C=CC=CC1C(CCN1C(=O)c3ccccc3C1=O)=C2 (centres unmarked)	flow cytometry	–	11 nM
Cc1cc(NCCCCCCCNc2cc(C)nc3cc(N)ccc23)c2ccc(N)cc2n1	XTT	96 h	13000 nM
N#CCCC1=CC2C=CC=CC1C2C1CCCCC1=O (centres unmarked)	flow cytometry	–	57 nM
COc1ccc(/C=C\c2cc(OC)c(OC)c(OC)c2)cc1O	–	–	5 nM
N[C@@H](CC(=O)N1CCN(C(c2ccc(F)cc2)c2ccc(F)cc2)CC1)C(=O)N1Cc2ccccc2C1	ATP luminescence	48 h	40800 nM
O=C1CCCCC1C1C2C=CC=CC1C(CCCCOC1CCCCO1)=C2 (centres unmarked)	flow cytometry	–	27 nM
COC(=O)Nc1nc2ccc(Oc3ccc(NC(=O)Nc4cc(C(F)(F)F)ccc4F)cc3)cc2s1	XTT	72 h	81 nM
CCCON(Cc1ccc(C(=O)NO)cc1)C(=O)Nc1ccc(N(C)C)cc1	ATP luminescence	72 h	7680 nM
COc1cc(Nc2nccc(-c3cnn4nc(OC)ccc34)n2)cc(C(F)(F)F)c1	ATP luminescence	–	260 nM
CC[C@@H](C)[C@H](N)C(=O)N1Cc2ccccc2C1	ATP luminescence	–	> 60000 nM
CCCCC1=CC2C=CC=CC1C2C1CCCCC1=O (centres unmarked)	flow cytometry	–	29 nM
CN1c2ccccc2C(=O)N2[C@H](C(=O)Nc3ccc(C(=O)Nc4ccccc4N)cc3)Cc3c([nH]c4ccccc34)[C@@H]12	–	–	1900 nM
CC(=O)O[C@H](C)C(=O)CCCCCCC(=O)Nc1ccccc1	thymidine uptake	–	> 100000 nM
c1ccc(-c2n[nH]cc2-c2ccnc(-c3ccc(OCCn4ccnc4)cc3)c2)nc1	XTT	72 h	20000 nM
N#CCCCC1=CC2C=CC=CC1C2C1CCCCC1=O (centres unmarked)	flow cytometry	–	31 nM
O=C1NC(=NCc2cccs2)S/C1=C\c1ccc2ncccc2c1	–	–	> 10000 nM
